The values below come from ChEMBL document CHEMBL1146041, “Synthesis and SAR of pyrrolotriazine-4-one based Eg5 inhibitors” (Bioorg Med Chem Lett, 2006).

What all share (assay type): ADME, organism-based
What all share (design): dose 10 mg/kg

The nature of series [1]: Mean residence time in mouse at 10 mg/kg. To be noted: in vivo. An outline of the steps:
(§1)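 Mice (n = 3) dosed at 10 mg/kg in 50% PEG400/50% water; pharmacokinetic parameters given as mean ± deviation.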

The nature of series [2]: Volume of distribution in mouse at 10 mg/kg. The following applies: in vivo, read-out: Vdss. Summed up: as §1
Series [3] is described as follows: Clearance in mouse at 10 mg/kg. To be noted: in vivo. Summed up: as §1
A short description of series [4]: Half life in mouse at 10 mg/kg. To be noted: in vivo. Summed up:
as §1

Consider `Cc1ccc(C(=O)N(CCCN)C(c2nn3c(Cl)ccc3c(=O)n2Cc2ccccc2)C2CC2)cc1` (centres undefined), for which the MRT (usually the average time that molecules of a dose stay in the body) in series [1] was determined as 6.5 h. Moreover, in series [2], the Vd came out at 5.9 L/kg. In series [3], the clearance – broadly, the volume of plasma or blood freed of the substance per unit of time – stood at 16 mL/min/kg. Besides, in series [4], the half-life (as a rule, the time needed for the level to fall by half in the phase considered) is 4.5 h.
